According to ChEMBL document CHEMBL1133478, “Discovery of potent cyclic pseudopeptide human tachykinin NK-2 receptor antagonists” (J Med Chem, 2000):
Bridge positions count the residues as written; N and C are the ends. Square brackets hold non-standard residues; d marks the D form. Peptide text beside a SMILES is read from it. * marks the point of attachment. NH(β-GlcNAc) = CC(=O)N[C@@H]1[C@@H](O)[C@H](O)[C@@H](CO)O[C@H]1N*; Dap = NC[C@H](N)C(=O)O

Assays:
[1] = system: Substance-K receptor (Oryctolagus cuniculus); test: In Vitro evaluation for the functional activity towards Tachykinin receptor 2
Substance-K receptor = target: T1, Substance-K receptor (Homo sapiens, UniProt P21452); test: Binding affinity towards Tachykinin receptor 2
T1 sequence (P21452 whole entry): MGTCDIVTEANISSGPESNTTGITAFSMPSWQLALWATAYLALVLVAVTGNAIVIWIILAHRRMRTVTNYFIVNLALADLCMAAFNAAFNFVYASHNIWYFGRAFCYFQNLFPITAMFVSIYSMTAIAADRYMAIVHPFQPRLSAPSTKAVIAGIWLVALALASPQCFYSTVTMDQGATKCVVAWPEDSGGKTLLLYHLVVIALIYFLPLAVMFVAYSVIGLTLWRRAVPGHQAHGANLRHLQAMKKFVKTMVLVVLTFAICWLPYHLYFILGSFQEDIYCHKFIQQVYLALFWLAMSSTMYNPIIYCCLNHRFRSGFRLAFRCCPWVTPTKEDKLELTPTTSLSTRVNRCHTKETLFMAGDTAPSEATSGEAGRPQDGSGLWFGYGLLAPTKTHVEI
Procedure, shortened: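 Competition binding at human NK-2 receptor expressed in CHO cells, radioligand [125I]NKA. pKi computed with EBDA then LIGAND; mean of 2–6 experiments, each run in duplicate.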

[2] = target: Substance-P receptor (Cavia porcellus) (UniProt P30547)
Chain of Substance-P receptor (Cavia porcellus) (P30547 whole entry): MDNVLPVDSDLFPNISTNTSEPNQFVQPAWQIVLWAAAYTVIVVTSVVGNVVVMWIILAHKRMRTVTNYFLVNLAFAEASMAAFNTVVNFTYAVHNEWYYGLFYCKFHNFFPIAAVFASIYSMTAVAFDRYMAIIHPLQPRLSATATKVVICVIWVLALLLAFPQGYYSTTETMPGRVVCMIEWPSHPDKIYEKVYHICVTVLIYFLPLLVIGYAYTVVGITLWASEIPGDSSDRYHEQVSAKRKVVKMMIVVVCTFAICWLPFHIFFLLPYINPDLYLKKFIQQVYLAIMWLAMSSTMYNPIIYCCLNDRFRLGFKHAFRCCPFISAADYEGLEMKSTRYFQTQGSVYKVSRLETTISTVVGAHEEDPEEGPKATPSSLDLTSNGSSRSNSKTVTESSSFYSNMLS

[3] = target: T2, Neuromedin-K receptor (Cavia porcellus) (UniProt P30098)
T2 sequence (whole entry): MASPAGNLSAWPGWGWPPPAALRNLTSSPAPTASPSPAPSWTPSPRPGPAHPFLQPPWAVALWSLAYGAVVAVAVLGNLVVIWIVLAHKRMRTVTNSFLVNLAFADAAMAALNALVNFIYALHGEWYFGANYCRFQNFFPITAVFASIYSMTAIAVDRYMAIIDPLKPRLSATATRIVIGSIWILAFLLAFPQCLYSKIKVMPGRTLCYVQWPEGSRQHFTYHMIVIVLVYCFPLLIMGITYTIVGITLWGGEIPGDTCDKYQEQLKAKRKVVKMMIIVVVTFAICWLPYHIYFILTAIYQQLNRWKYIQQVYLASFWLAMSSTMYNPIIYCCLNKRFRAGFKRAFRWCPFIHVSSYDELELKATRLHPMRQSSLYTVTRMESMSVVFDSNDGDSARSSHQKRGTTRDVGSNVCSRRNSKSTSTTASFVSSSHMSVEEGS

[4] = target: T3, Substance-K receptor (Cavia porcellus) (UniProt Q64077)
T3 sequence (whole entry): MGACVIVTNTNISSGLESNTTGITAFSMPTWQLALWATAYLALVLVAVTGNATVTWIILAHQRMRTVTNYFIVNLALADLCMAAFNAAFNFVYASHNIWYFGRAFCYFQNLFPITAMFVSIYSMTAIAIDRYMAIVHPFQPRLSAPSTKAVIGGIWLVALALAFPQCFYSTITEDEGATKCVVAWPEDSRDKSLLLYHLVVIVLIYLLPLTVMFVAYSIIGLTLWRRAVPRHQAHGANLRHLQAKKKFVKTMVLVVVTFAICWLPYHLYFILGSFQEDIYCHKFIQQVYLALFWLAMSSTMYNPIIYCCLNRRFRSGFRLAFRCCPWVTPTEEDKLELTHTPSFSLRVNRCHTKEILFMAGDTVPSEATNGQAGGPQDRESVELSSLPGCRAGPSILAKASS

Row | SMILES | pKb [1] | Ki (Substance-K receptor) [µM] | pKB [2] | pKB [3] | pKB [4]
1 | O=C1CCC(=O)N[C@@H](Cc2c[nH]c3ccccc23)C(=O)N[C@@H](Cc2ccccc2)C(=O)N[C@H](Cc2ccc(F)c(F)c2)CN1 | 7.8 | 0.00158 |  |  | 
2 | CC(=O)N[C@@H]1[C@@H](O)[C@H](O)[C@@H](CO)O[C@H]1NC(=O)C[C@@H]1NC(=O)[C@H](CC(C)C)NC(=O)[C@@H]2CNC(=O)C[C@H](NC1=O)C(=O)N[C@@H](Cc1c[nH]c3ccccc13)C(=O)N[C@@H](Cc1ccccc1)C(=O)N2 (cyclo(D(NH(β-GlcNAc))DWF[Dap]L); lactam 2-5) |  | 0.00251 |  |  | 
3 | O=C1CCC(=O)N[C@@H](Cc2c[nH]c3ccccc23)C(=O)N[C@@H](Cc2ccccc2)C(=O)N[C@H](Cc2ccc3ccccc3c2)CN1 | 7 | 0.00794 |  |  | 
4 | O=C1CCC(=O)N[C@@H](Cc2c[nH]c3ccccc23)C(=O)N[C@@H](Cc2ccccc2)C(=O)NCCN1 | 6.3 | 1.26 |  |  | 
5 | O=C1CCC(=O)N[C@@H](Cc2c[nH]c3ccccc23)C(=O)N[C@@H](Cc2ccccc2)C(=O)N[C@H](Cc2ccc(C(F)(F)F)cc2)CN1 | 7.1 | 0.02 |  |  | 
6 | CSCC[C@@H]1NC(=O)[C@H](CC(C)C)NC(=O)[C@@H]2CNC(=O)C[C@H](NC1=O)C(=O)N[C@@H](Cc1c[nH]c3ccccc13)C(=O)N[C@@H](Cc1ccccc1)C(=O)N2 (cyclo(DWF[Dap]LM); lactam 1-4) | 8.1 | 0.000631 |  |  | 
7 | O=C1CCC(=O)NC(Cc2c[nH]c3ccccc23)C(=O)N[C@@H](Cc2ccccc2)C(=O)N[C@H](Cc2ccccc2)CN1 (single isomer, unassigned) |  | 0.002 | 5.7 | 6.1 | 7.8
8 | O=C1CCC(=O)N[C@@H](Cc2c[nH]c3ccccc23)C(=O)N[C@@H](Cc2ccccc2)C(=O)NC[C@H](Cc2ccccc2)N1 | 5.5 | 1.26 |  |  | 
9 | O=C1CCC(=O)N[C@@H](Cc2c[nH]c3ccccc23)C(=O)N[C@@H](Cc2ccccc2)C(=O)NC(Cc2ccccc2)CN1 (some centres not stated) |  | 1.26 |  |  | 
10 | O=C1CCC(=O)N[C@@H](Cc2c[nH]c3ccccc23)C(=O)N[C@@H](Cc2ccccc2)C(=O)N[C@H](CCc2ccccc2)CN1 | 6.5 | 0.01 |  |  | 
11 | COc1ccc(CC2CNC(=O)CCC(=O)N[C@@H](Cc3c[nH]c4ccccc34)C(=O)N[C@@H](Cc3ccccc3)C(=O)N2)cc1 (some centres not stated) | 7.1 | 0.01 |  |  | 
12 | O=C1CCC(=O)N[C@@H](Cc2c[nH]c3ccccc23)C(=O)N[C@@H](Cc2ccccc2)C(=O)N[C@H](CC2CCCCC2)CN1 | 6.5 | 0.316 |  |  | 
13 | O=C1CC(Cc2ccccc2)C(=O)N[C@@H](Cc2c[nH]c3ccccc23)C(=O)N[C@@H](Cc2ccccc2)C(=O)NCCN1 (mixture of isomers) | 5.7 | 0.631 |  |  | 
14 | O=C1CC(Cc2ccccc2)C(=O)NCCNC(=O)[C@H](Cc2ccccc2)NC(=O)[C@H](Cc2c[nH]c3ccccc23)N1 (mixture of isomers) | 6.1 | 0.794 |  |  | 
15 | O=C1CCC(=O)N[C@H](Cc2ccccc2)CNC(=O)[C@H](Cc2ccccc2)NC(=O)C(Cc2c[nH]c3ccccc23)N1 (single isomer, unassigned) | 5.4 | 1.26 |  |  | 
16 | O=C1CCC(=O)N[C@@H](Cc2c[nH]c3ccccc23)C(=O)N[C@@H](Cc2ccccc2)C(=O)N[C@H](Cc2ccc(Cl)c(Cl)c2)CN1 | 8.1 | 0.0001 |  |  | 
